GPR7 antagonist – antagonists of human GPR7 (neuropeptides B/W receptor 1). GPR7-expressing cells, fluorescence antagonist assay. P48145. inhibition, % at 4.4 µM. 1.1% of 290,000 active; in the data active = inhibition above about 16%, passing the limit was not always enough;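 also: cells stimulated with the agonist NPW; 0% = agonist with vehicle and 100% = vehicle without agonist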
OX1R antag-1 – antagonists of human orexin 1 receptor; O43613; CHO/OX1R cells, Fluo-8 calcium fluorescence, orexin A; inhibition, % at 5 µM; 0.43% of 330,000 active;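 active = inhibition above its plate's threshold, mean inhibition of all tested compounds on the plate plus 3 SD, cut at about 37% in these data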;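 also: 0% = orexin A challenge wells and 100% = SB-334867-A antagonist wells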
Target sequence (O43613 whole entry, looked up): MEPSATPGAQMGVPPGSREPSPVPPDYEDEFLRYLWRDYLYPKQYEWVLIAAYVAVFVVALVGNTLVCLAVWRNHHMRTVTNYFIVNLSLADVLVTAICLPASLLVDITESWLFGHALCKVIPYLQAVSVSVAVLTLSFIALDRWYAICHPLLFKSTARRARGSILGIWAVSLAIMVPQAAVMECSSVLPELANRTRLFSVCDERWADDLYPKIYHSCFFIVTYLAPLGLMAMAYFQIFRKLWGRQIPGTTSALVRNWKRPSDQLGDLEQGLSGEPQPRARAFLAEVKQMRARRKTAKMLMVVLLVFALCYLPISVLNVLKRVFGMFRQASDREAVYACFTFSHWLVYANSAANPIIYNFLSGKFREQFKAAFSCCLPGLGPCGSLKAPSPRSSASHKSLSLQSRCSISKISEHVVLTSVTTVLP
CHO parental Ca – signal in parental CHO cells, OX1R antagonist counter-screen | 0.63% of 330,000 active | parental CHO-K1, ATP-induced calcium, Fluo-8 fluorescence | inhibition, % at 5.6 µM;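 active = inhibition above that plate's mean sample inhibition plus 3 SD, cut at about 26% in these data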;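 also: 0% = ATP-challenged DMSO wells and 100% = DMSO wells without ATP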
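Material – parental CHO cells · Reagent – ATP stimulus · Compound – single nominal dose of 5.6 µM per compound · Detection – Fluo-8 fluorescence · Read-out basis – percent inhibition of calcium signal · Controls – ATP-challenged DMSO wells low, unchallenged DMSO wells high · Repeats – no replicates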
MPTP inh – inhibitors of mitochondrial permeability transition pore | isolated mouse mitochondria, Ca2+ swelling absorbance, 30 min | inhibition, % at 10 µM | 1.4% of 360,000 active | AID 602449;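 active = inhibition of 50% or more, scaled per plate between neutral and stimulator controls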;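 also: 0% = DMSO wells given calcium and 100% = 1 mM EGTA wells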
OX1R antag-2 – blocks the human orexin 1 receptor. O43613. OX1R-expressing cells, FRET antagonist read-out. inhibition, % at 6.6 µM. 1.8% of 330,000 active. AID 485270; in the data active = inhibition mostly above about 38%, no sharp cut-off; inactive = mostly below about 40%;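 also: 0% = agonist challenge alone and 100% = reference antagonist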
OX1R HTRF conf – OX1R (human) antagonism, HTRF confirmed; shares compounds with OX1R antag-2; AID 492964; OX1R-expressing cells, HTRF antagonist assay; inhibition, % at 6.6 µM; 49% of 1,800 active; in the data active = inhibition above about 55%;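 also: CHO cells expressing OX1R stimulated with orexin A at about EC80; 0% = agonist challenge alone and 100% = reference antagonist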
CHO-K1 HTRF – counter-screen: parental CHO-K1 HTRF response | shares compounds with OX1R antag-2 | parental CHO-K1 cells, HTRF counterscreen | inhibition, % at 6.6 µM | 48% of 1,800 active; in the data active = inhibition above about 17%;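 also: 0% = agonist challenge with vehicle and 100% = vehicle alone without agonist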
An asterisk follows results filed as active; x = no result shown. Rows were chosen to be rich in hits. Some 3.8% of all compounds tested hit in one or more screens of this group.

SMILES	GPR7 antagonist	OX1R antag-1	CHO parental Ca	MPTP inh	OX1R antag-2	OX1R HTRF conf	CHO-K1 HTRF
Cc1c(C#N)c(O)n(CCO)c(=O)c1N=Nc1ccc(S(N)(=O)=O)cc1	-26	-24	-9	-1	161*	64*	83*
O=C(N/N=C/c1cccnc1)c1ccc([N+](=O)[O-])cc1	2	-14	-2	-4	107*	37	82*
O=C(Nc1ccccc1)C1Cc2c(-c3cccc(F)c3)ccnc2O1 (configuration not stated)	x	x	x	1	x	x	x
Cc1cccc(NC(=O)CC2CCC2)c1	-21	-16	-11	-7	9	x	x
CCCCn1c(N)c(N(CC)C(=O)c2ccc3c(c2)S(=O)(=O)c2ccccc2C3=O)c(=O)[nH]c1=O	-15	-3	-2	3	85*	23	18*
CC1=NN(C(N)=S)C(=O)C1N=Nc1ccccc1Cl (configuration not stated)	-10	-6	-6	6	35	x	x
COc1cc(C(=O)NCc2ccc(S(N)(=O)=O)cc2)ccc1OCC(=O)N1CCOCC1	x	-11	-6	-1	-3	x	x
CCNC(=O)c1ccc(NS(=O)(=O)c2ccc3[nH]c(=O)[nH]c3c2)cc1	-8	-11	-4	-2	31	x	x
CCOC(=O)c1c(N)n(CCOC(=O)c2cccs2)c2nc3ccccc3nc12	24	-3	-11	-2	78*	56*	7
O=C(/C=C/c1ccc([N+](=O)[O-])cc1)Nc1cccnc1	1	8	-14	2	95*	44	27*
Cc1cc(NC(=O)C(C)SCC(=O)OCC(=O)N(C)c2ccccc2)no1 (configuration not stated)	x	-17	5	0	12	x	x
O=C(NCc1ccccc1)C1CCCN(S(=O)(=O)c2cccc3nsnc23)C1 (configuration not stated)	-9	-30	-30	2	24	x	x
CC(C)C[C@H](NC(=O)N1CC(=O)Nc2ccccc21)C(=O)N[C@@H](Cc1c[nH]c2ccccc12)C(=O)O	-4	20	0	1	82*	44	5
CC(C(=O)NC1CCCC1)n1c(-c2ccccn2)nc2ccccc21 (configuration not stated)	x	x	x	1	x	x	x
CCCCC(=O)N(Cc1ccc(-c2ccccc2-c2nn[nH]n2)cc1)[C@H](C(=O)O)C(C)C	-13	-9	-7	x	12	x	x
Cc1ccc2c(c1)S/C(=C/c1ccc[n+](CCO)c1)N2C	-19	-4	-1	-2	42	x	x
O=C(Nc1cccc(N2C(=O)C=CC2=O)c1)c1cccs1	x	-5	-6	2	22	x	x
CC(NC(=O)C1CCC(CNS(=O)(=O)c2ccccc2)CC1)c1ccc2c(c1)OCCO2 (configuration not stated)	-9	-21	-6	x	5	x	x
COc1ccccc1CNC(=O)CCS(=O)(=O)c1cccc2nonc12	-3	-31	-8	1	83*	31	32*
Cc1ccc2c(c1)N(CC(=O)NC1CCCCC1C)C(=O)CO2 (configuration not stated)	-6	-12	-14	3	111*	37	-2
O=C(NCCCN1CCCC1=O)c1ccc([N+](=O)[O-])s1	x	-7	-15	-2	119*	57*	71*
CCOC(=O)c1ccc(Nc2nc(-c3cccnc3)nc3ccccc23)cc1	-13	-8	-9	-4	78*	21	8
O=C(NCCc1ccccc1)c1ccc2c(c1)S(=O)(=O)c1ccccc1C2=O	x	-25	-19	-2	24	x	x
CCc1nnc(NC(=O)c2ccc3ccccc3n2)s1	2	-25	-16	0	54	x	x
CCOC(=O)C1CCN(C(=O)C2CCN(C(=O)c3ccc([N+](=O)[O-])cc3)CC2)CC1	15	-9	-7	0	81*	34	26*
CCN1C(=O)/C(=C/c2cc(C)n(C)c2C)SC1=Nc1ccc(OC)cc1	1	-46	-21	2	127*	26	16
CCN(C(=O)COC(=O)C1CCN(S(=O)(=O)c2cccs2)CC1)c1ccccc1	10	-25	-16	-1	21	x	x
COc1ccccc1N1CCN(C(=O)c2ccccc2N(C)S(=O)(=O)c2ccc(C)cc2)CC1	-19	-31	-25	-1	30	x	x
